pKi: −log10 of the molar value.
Tests used:
Digitaria sanguinalis = assay: Post-emergence herbicidal activity against Digitaria sanguinalis (hairy crabgrass) assessed as growth inhibition at emulsified concentrate of 150 g/ai ha after 15 days by greenhouse test; assay type: functional
In short: (§1)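 About 20 seeds sown 1–3 cm deep, grown at 15–30 °C and 50% RH. Monocot seedlings sprayed postemergence at the one-leaf stage with a 100 g/L emulsifiable concentrate (DMF/Tween-80) diluted in water, 150 g ai/ha. Untreated and solvent controls included. Visual rating at 15 days, three replicates.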

Echinochloa crus-galli = assay: Post-emergence herbicidal activity against Echinochloa crus-galli (barnyard grass) assessed as growth inhibition at emulsified concentrate of 150 g/ai ha after 15 days by greenhouse test; assay type: functional; in short: as §1
Eclipta prostrata [1] = assay: Post-emergence herbicidal activity against Eclipta prostrata assessed as growth inhibition at emulsified concentrate of 75 g/ai ha after 15 days by greenhouse test; assay type: functional
In short: (§2)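 Compounds were made up as 100 g/L emulsifiable concentrates in DMF with Tween-80, then diluted in water. About 20 seeds were sown 1-3 cm deep in pots and grown in a greenhouse at 15-30 °C and 50% relative humidity. Sprays were applied postemergence at the two-leaf stage. Untreated and DMF + Tween-80 solvent controls were included. Injury was scored visually 15 days after treatment, with three replicates per treatment.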

Eclipta prostrata [2] = assay: Post-emergence herbicidal activity against Eclipta prostrata assessed as growth inhibition at emulsified concentrate of 37.5 g/ai ha after 15 days by greenhouse test; assay type: functional; in short: as §2
Rumex acetosa [3] = assay: Post-emergence herbicidal activity against Rumex acetosa assessed as growth inhibition at emulsified concentrate of 150 g/ai ha after 15 days by greenhouse test; assay type: functional
Rumex acetosa [4] = assay: Post-emergence herbicidal activity against Rumex acetosa assessed as growth inhibition at emulsified concentrate of 75 g/ai ha after 15 days by greenhouse test; assay type: functional
Rumex acetosa [5] = assay: Post-emergence herbicidal activity against Rumex acetosa assessed as growth inhibition at emulsified concentrate of 37.5 g/ai ha after 15 days by greenhouse test; assay type: functional
Amaranthus retroflexus [6] = assay: Post-emergence herbicidal activity against Amaranthus retroflexus assessed as growth inhibition at emulsified concentrate of 75 g/ai ha after 15 days by greenhouse test; assay type: functional; in short: as §2
Amaranthus retroflexus [7] = assay: Post-emergence herbicidal activity against Amaranthus retroflexus assessed as growth inhibition at emulsified concentrate of 37.5 g/ai ha after 15 days by greenhouse test; assay type: functional; in short: as §2
Cyperus iria [8] = assay: Post-emergence herbicidal activity against Cyperus iria assessed as growth inhibition at emulsified concentrate of 150 g/ai ha after 15 days by greenhouse test; assay type: functional
Cyperus iria [9] = assay: Post-emergence herbicidal activity against Cyperus iria assessed as growth inhibition at emulsified concentrate of 75 g/ai ha after 15 days by greenhouse test; assay type: functional
Cyperus iria [10] = assay: Post-emergence herbicidal activity against Cyperus iria assessed as growth inhibition at emulsified concentrate of 37.5 g/ai ha after 15 days by greenhouse test; assay type: functional
Abutilon theophrasti [11] = assay: Post-emergence herbicidal activity against Abutilon theophrasti (velvetleaf) assessed as growth inhibition at emulsified concentrate of 150 g/ai ha after 15 days by greenhouse test; assay type: functional
Abutilon theophrasti [12] = assay: Post-emergence herbicidal activity against Abutilon theophrasti (velvetleaf) assessed as growth inhibition at emulsified concentrate of 37.5 g/ai ha after 15 days by greenhouse test; assay type: functional
Abutilon theophrasti [13] = assay: Post-emergence herbicidal activity against Abutilon theophrasti (velvetleaf) assessed as growth inhibition at emulsified concentrate of 75 g/ai ha after 15 days by greenhouse test; assay type: functional
Polygonum humifusum [14] = assay: Post-emergence herbicidal activity against Polygonum humifusum assessed as growth inhibition at emulsified concentrate of 150 g/ai ha after 15 days by greenhouse test; assay type: functional
Polygonum humifusum [15] = assay: Post-emergence herbicidal activity against Polygonum humifusum assessed as growth inhibition at emulsified concentrate of 75 g/ai ha after 15 days by greenhouse test; assay type: functional
Polygonum humifusum [16] = assay: Post-emergence herbicidal activity against Polygonum humifusum assessed as growth inhibition at emulsified concentrate of 37.5 g/ai ha after 15 days by greenhouse test; assay type: functional
Brassica juncea [17] = assay: Post-emergence herbicidal activity against Brassica juncea assessed as growth inhibition at emulsified concentrate of 75 g/ai ha after 15 days by greenhouse test; assay type: functional; in short: as §2
Brassica juncea [18] = assay: Post-emergence herbicidal activity against Brassica juncea assessed as growth inhibition at emulsified concentrate of 37.5 g/ai ha after 15 days by greenhouse test; assay type: functional; in short: as §2
Eclipta prostrata [19] = assay: Post-emergence herbicidal activity against Eclipta prostrata assessed as growth inhibition at emulsified concentrate of 150 g/ai ha after 15 days by greenhouse test; assay type: functional
In short: (§3)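 About 20 seeds sown 1–3 cm deep, grown at 15–30 °C and 50% RH. Dicot seedlings sprayed postemergence at the two-leaf stage with a 100 g/L emulsifiable concentrate (DMF/Tween-80) diluted in water, 150 g ai/ha. Untreated and solvent controls included. Visual rating at 15 days, three replicates.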

Amaranthus retroflexus [20] = assay: Post-emergence herbicidal activity against Amaranthus retroflexus assessed as growth inhibition at emulsified concentrate of 150 g/ai ha after 15 days by greenhouse test; assay type: functional; in short: as §3
Brassica juncea [21] = assay: Post-emergence herbicidal activity against Brassica juncea assessed as growth inhibition at emulsified concentrate of 150 g/ai ha after 15 days by greenhouse test; assay type: functional; in short: as §3
Poa annua = assay: Post-emergence herbicidal activity against Poa annua assessed as growth inhibition at emulsified concentrate of 150 g/ai ha after 15 days by greenhouse test; assay type: functional; in short: as §1
[22] = target: T1, Protoporphyrinogen oxidase (Homo sapiens, UniProt P50336); assay: Inhibition of Homo sapiens (human) recombinant protoporphyrinogen oxidase expressed in Escherichia coli JM109 assessed as oxidation of protoporphyrinogen IX substrate by fluorescence assay
T1 sequence (P50336 whole entry): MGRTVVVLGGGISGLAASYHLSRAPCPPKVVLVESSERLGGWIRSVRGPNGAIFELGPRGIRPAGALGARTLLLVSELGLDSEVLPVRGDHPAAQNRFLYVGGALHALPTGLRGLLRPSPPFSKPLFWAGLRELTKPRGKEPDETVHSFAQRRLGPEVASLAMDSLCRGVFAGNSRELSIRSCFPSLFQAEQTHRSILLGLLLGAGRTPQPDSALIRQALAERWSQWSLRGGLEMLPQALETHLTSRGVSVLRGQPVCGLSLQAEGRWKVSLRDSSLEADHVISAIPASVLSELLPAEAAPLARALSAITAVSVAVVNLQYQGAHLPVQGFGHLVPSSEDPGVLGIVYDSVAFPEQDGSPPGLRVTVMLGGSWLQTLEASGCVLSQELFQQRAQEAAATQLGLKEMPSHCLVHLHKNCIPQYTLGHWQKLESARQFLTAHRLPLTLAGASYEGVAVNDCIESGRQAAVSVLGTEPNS

| SMILES | inhibition (INH) (Digitaria sanguinalis) [%] | inhibition (INH) (Echinochloa crus-galli) [%] | inhibition (INH) (Eclipta prostrata [1]) [%] | inhibition (INH) (Eclipta prostrata [2]) [%] | inhibition (INH) (Rumex acetosa [3]) [%] | inhibition (INH) (Rumex acetosa [4]) [%] | inhibition (INH) (Rumex acetosa [5]) [%] | inhibition (INH) (Amaranthus retroflexus [6]) [%] | inhibition (INH) (Amaranthus retroflexus [7]) [%] | inhibition (INH) (Cyperus iria [8]) [%] | inhibition (INH) (Cyperus iria [9]) [%] | inhibition (INH) (Cyperus iria [10]) [%] | inhibition (INH) (Abutilon theophrasti [11]) [%] | inhibition (INH) (Abutilon theophrasti [12]) [%] | inhibition (INH) (Abutilon theophrasti [13]) [%] | inhibition (INH) (Polygonum humifusum [14]) [%] | inhibition (INH) (Polygonum humifusum [15]) [%] | inhibition (INH) (Polygonum humifusum [16]) [%] | inhibition (INH) (Brassica juncea [17]) [%] | inhibition (INH) (Brassica juncea [18]) [%] | also measured |
| --- | --- | --- | --- | --- | --- | --- | --- | --- | --- | --- | --- | --- | --- | --- | --- | --- | --- | --- | --- | --- | --- |
| CCOC(=O)CCCSc1nc2cc(-n3nc(C(C)(C)C)oc3=O)c(F)cc2s1 | 0 | 0 | 60 | 50 | 70 | 60 | 50 | 80 | 60 | 70 | 60 | 60 | 50 | 0 | 0 | 80 | 80 | 50 | 50 | 50 | inhibition (INH) (Eclipta prostrata [19]): 70%; inhibition (INH) (Amaranthus retroflexus [20]): 90%; inhibition (INH) (Brassica juncea [21]): 50%; inhibition (INH) (Poa annua): 0%; pKi [22]: 6.15 |
| CCOC(=O)C(C)Sc1nc2cc(-n3nc(C(C)(C)C)oc3=O)c(F)cc2s1 (stereo not given) | 50 | 0 | 85 | 80 | 100 | 95 | 95 | 60 | 60 | 100 | 90 | 90 | 100 | 80 | 100 | 70 | 70 | 60 | 70 | 70 | inhibition (INH) (Eclipta prostrata [19]): 95%; inhibition (INH) (Amaranthus retroflexus [20]): 90%; inhibition (INH) (Brassica juncea [21]): 75%; inhibition (INH) (Poa annua): 0%; pKi [22]: 5.85 |
